Source: ChEMBL document CHEMBL1124094, “Synthesis and pharmacological activity of angiotensin converting enzyme inhibitors: N-(mercaptoacyl)-4-substituted-(S)-prolines” (J Med Chem, 1988)
Active and inactive are the calls of the source. The rule behind the calls is not given here.

Key:
[1] = biological target: T1, Angiotensin-converting enzyme (Oryctolagus cuniculus) (UniProt P12822); assay: In vitro inhibition of Angiotensin I converting enzyme relative to captopril(=1)
T1 sequence (whole entry): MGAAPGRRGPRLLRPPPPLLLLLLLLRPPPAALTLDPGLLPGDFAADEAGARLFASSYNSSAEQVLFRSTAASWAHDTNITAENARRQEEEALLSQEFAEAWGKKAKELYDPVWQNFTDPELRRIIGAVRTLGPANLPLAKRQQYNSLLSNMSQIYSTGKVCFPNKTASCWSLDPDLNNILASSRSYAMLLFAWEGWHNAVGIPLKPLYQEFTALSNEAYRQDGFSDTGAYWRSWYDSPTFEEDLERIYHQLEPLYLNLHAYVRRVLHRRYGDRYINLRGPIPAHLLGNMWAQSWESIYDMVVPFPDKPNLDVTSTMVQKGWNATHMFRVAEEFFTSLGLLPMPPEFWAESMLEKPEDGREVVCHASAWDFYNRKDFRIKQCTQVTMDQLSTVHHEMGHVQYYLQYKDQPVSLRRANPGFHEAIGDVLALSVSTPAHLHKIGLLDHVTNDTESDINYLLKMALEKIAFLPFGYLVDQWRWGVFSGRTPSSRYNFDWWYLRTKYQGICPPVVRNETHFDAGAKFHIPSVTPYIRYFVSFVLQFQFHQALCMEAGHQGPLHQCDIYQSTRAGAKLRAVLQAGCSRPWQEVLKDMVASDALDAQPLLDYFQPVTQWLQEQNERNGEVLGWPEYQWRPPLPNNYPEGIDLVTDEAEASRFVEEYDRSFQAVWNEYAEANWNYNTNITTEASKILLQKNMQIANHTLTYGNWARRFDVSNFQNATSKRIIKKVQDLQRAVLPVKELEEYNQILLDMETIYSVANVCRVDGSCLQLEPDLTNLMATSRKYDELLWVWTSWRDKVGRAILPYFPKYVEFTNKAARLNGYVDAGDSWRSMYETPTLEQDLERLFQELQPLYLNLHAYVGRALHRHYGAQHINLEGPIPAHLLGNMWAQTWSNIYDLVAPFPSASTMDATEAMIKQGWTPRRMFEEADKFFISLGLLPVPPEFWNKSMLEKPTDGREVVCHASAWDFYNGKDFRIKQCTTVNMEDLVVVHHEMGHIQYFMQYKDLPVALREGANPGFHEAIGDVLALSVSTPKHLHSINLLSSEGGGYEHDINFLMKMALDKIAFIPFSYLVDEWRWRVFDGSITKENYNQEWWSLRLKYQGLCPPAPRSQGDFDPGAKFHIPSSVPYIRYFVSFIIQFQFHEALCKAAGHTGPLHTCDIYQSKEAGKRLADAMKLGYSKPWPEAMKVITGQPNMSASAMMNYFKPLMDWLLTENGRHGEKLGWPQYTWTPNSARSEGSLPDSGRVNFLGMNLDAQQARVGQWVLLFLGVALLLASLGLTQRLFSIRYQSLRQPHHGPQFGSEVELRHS
Outline: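 Crude ACE from rabbit lung acetone powder extracted in 50 mM potassium phosphate pH 8.3, spun 40000g. Final assay: 100 mM phosphate pH 8.3, 300 mM NaCl, 5 mM hippuryl-His-Leu; enzyme added last, 30 min at 37 °C, stopped with HCl. Hippuric acid extracted into EtOAc, dried, redissolved in water, read by absorbance.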

[2] = biological target: T2, Angiotensin-converting enzyme (Rattus norvegicus) (UniProt P47820); assay: (§1) In vivo inhibition of Angiotensin I converting enzyme in anaesthetized rats; type: organism-based
T2 sequence (whole entry): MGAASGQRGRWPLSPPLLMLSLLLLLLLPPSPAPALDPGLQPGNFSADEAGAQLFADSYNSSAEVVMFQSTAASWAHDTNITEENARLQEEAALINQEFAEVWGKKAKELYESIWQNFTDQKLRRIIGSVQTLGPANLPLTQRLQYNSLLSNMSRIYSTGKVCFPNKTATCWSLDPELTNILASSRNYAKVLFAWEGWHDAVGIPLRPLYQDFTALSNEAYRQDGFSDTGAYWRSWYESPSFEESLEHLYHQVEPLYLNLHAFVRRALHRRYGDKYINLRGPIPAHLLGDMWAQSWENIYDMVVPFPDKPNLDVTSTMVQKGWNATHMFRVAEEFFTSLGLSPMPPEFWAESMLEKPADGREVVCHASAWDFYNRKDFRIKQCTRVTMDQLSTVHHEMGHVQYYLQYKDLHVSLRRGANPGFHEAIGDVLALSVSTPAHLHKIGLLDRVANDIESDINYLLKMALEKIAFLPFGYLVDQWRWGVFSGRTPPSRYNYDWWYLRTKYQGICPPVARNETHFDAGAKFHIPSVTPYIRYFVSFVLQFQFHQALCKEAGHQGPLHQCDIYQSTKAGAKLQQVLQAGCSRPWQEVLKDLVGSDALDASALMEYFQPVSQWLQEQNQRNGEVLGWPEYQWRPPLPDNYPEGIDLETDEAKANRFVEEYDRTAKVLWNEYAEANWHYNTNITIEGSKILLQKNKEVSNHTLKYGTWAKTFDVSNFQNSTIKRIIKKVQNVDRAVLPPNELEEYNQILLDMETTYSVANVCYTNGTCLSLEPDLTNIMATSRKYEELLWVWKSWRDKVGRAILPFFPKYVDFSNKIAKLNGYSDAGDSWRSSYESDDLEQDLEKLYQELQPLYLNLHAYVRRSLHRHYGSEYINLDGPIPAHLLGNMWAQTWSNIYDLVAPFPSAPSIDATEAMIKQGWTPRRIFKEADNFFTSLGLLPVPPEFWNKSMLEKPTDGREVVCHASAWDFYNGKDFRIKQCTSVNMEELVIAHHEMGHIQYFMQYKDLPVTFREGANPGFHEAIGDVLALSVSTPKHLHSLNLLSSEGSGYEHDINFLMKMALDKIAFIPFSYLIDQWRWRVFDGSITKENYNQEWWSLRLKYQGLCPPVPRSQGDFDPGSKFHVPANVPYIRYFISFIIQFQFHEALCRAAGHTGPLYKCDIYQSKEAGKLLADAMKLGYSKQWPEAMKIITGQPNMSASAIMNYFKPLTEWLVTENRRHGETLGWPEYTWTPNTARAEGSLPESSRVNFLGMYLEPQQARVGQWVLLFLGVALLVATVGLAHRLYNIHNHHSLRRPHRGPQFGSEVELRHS

Rattus norvegicus [3] = organism: Rattus norvegicus; assay: Compound was tested peroral on the spontaneous hypertensive rat; type: functional
Outline: (§2)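 Spontaneously hypertensive rats; drug in 0.4% methylcellulose, or water, saline or 5% ethanol. Aortic catheter via caudal artery under ether, rats conscious in restrainers; pressure averaged over 30 min, heart rate from pulse trace. Dosed after about 90 min, usually followed for 4 h.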

Rattus norvegicus [4] = assay: Compound was tested orally on the spontaneous hypertensive rat and blood pressure noted at half-hour interval; type: functional; outline: as §2
[5] = biological target: T2, Angiotensin-converting enzyme (Rattus norvegicus); assay: Compound was tested for bradykinin potentiation at 0.1 ug/kg dose; type: functional
[6] = biological target: T2, Angiotensin-converting enzyme (Rattus norvegicus); assay: as §1; type: organism-based; remark: listed apart in the source
Outline: (§3)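 Sprague–Dawley rats under inactin (100 mg/kg) or dial urethane; carotid and jugular cannulas, arterial blood pressure recorded. Angiotensin I response as percent of control; ID50 by linear regression.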

[7] = biological target: T2, Angiotensin-converting enzyme (Rattus norvegicus); assay: In vivo inhibition of Angiotensin I converting enzyme at 100ug/Kg in anaesthetized rats;z denotes 'Inactive'; type: organism-based; outline: as §3
[8] = biological target: T2, Angiotensin-converting enzyme (Rattus norvegicus); assay: In vivo inhibition of Angiotensin I converting enzyme at […] in anaesthetized rats.;z denotes 'Inactive'; type: organism-based; outline: as §3
[9] = biological target: T2, Angiotensin-converting enzyme (Rattus norvegicus); assay: In vivo inhibition of Angiotensin I converting enzyme at 100 ug/kg in anaesthetized rats; type: organism-based; outline: as §3
[10] = biological target: T2, Angiotensin-converting enzyme (Rattus norvegicus); assay: In vivo inhibition of Angiotensin I converting enzyme at […] in anaesthetized rats;z denotes 'Inactive'; type: organism-based; outline: as §3
Rattus norvegicus [11] = assay: Compound was tested for bradykinin potentiation at 0.1 ug/kg dose.; type: functional
[12] = biological target: T2, Angiotensin-converting enzyme (Rattus norvegicus); assay: In vivo inhibition of Angiotensin I converting enzyme at 100ug/Kg in anaesthetized rats;o denotes 'Inactive'; type: organism-based; outline: as §3

| SMILES | relative potency [1] | Delta blood pressure [5] [mmHg] | further results |
| --- | --- | --- | --- |
| CC(CS)C(=O)N1CC2(C[C@H]1C(=O)O)SCCS2 (stereo not given in full) | 1.26 | 34 | ID50 [2]: 0.026 mg/kg; SHR delta blood pressure (Rattus norvegicus [3]): 35 dec; SHR delta blood pressure (Rattus norvegicus [4]): 22 dec |
| CC(CS)C(=O)N1C[C@@H](N=[N+]=[N-])C[C@H]1C(=O)O (stereo not given in full) | 0.54 | – | – |
| O=C(O)[C@@H]1CC2(CN1C(=O)CCS)SCCS2 | 2.6 | 38 | ID50 [2]: 0.078 mg/kg |
| CC(CS)C(=O)N1C[C@H](O)C[C@H]1C(=O)O (stereo not given in full) | – | 48 | ID50 [6]: 0.253 mg/kg |
| CC(CS)C(=O)N1C[C@@H](SC2CCCCC2)C[C@H]1C(=O)O (stereo not given in full) | – | 6 | ID50 [7]: Inactive at 100 ug/kg |
| CC(CS)C(=O)N1C[C@@H](OCc2ccccc2)C[C@H]1C(=O)O (stereo not given in full) | 0.56 | 40 | ID50 [8]: Inactive at 100 ug/kg |
| COC1(OC)C[C@@H](C(=O)O)N(C(=O)C(C)CS)C1 (stereo not given in full) | 0.9 | – | – |
| CO/N=C1\C[C@@H](C(=O)O)N(C(=O)C(C)CS)C1 (stereo not given in full) | 1 | – | – |
| CC(CS)C(=O)N1C[C@@H](F)C[C@H]1C(=O)O (stereo not given in full) | – | – | ID50 [9]: 0.581 mg/kg |
| CC(CS)C(=O)N1C[C@@H](SCc2ccccc2)C[C@H]1C(=O)O (stereo not given in full) | – | 5 | ID50 [10]: Inactive at 100 ug/kg |
| CC(CS)C(=O)N1C[C@@H](Sc2ccccc2)C[C@H]1C(=O)O (stereo not given in full) | – | 22 | ID50 [6]: 0.544 mg/kg |
| CS[C@H]1C[C@@H](C(=O)O)N(C(=O)C(C)CS)C1 (stereo not given in full) | – | – | ID50 [6]: 0.398 mg/kg |
| C[C@H](CS)C(=O)N1CC2(C[C@H]1C(=O)O)SCCS2 | 4 | – | Delta blood pressure (Rattus norvegicus [11]): 43 mmHg; SHR delta blood pressure (Rattus norvegicus [4]): 17 dec |
| CC(CS)C(=O)N1CC2(C[C@H]1C(=O)O)OCC(C)(C)CO2 (stereo not given in full) | 1 | 46 | ID50 [2]: 0.359 mg/kg; Delta blood pressure (Rattus norvegicus [4]): 25 mmHg |
| CC(CS)C(=O)N1C[C@@H](O)C[C@H]1C(=O)O (stereo not given in full) | – | 40 | ID50 [6]: 0.367 mg/kg |
| CC(CS)C(=O)N1C[C@H](F)C[C@H]1C(=O)O (stereo not given in full) | – | 53 | ID50 [12]: inactive |
| CCOCCO[C@@H]1C[C@@H](C(=O)O)N(C(=O)C(C)CS)C1 (stereo not given in full) | – | 45 | ID50 [6]: 0.372 mg/kg |
| CC(CS)C(=O)N1CC2(C[C@H]1C(=O)O)OCCO2 (stereo not given in full) | 1 | 43 | ID50 [2]: 0.065 mg/kg |
| CO[C@@H]1C[C@@H](C(=O)O)N(C(=O)C(C)CS)C1 (stereo not given in full) | 0.5 | – | ID50 [6]: 1.21 mg/kg |
| CC(CS)C(=O)N1C[C@H](OCc2ccccc2)C[C@H]1C(=O)O (stereo not given in full) | – | 47 | ID50 [6]: 0.508 mg/kg |
| CC(CS)C(=O)N1C[C@H](Oc2ccc(Cl)cc2)C[C@H]1C(=O)O (stereo not given in full) | – | 23 | ID50 [12]: inactive |
| CO[C@H]1C[C@@H](C(=O)O)N(C(=O)C(C)CS)C1 (stereo not given in full) | 0.53 | 60 | ID50 [6]: 0.073 mg/kg |
| CC(CS)C(=O)N1C[C@H](OCCOc2ccccc2)C[C@H]1C(=O)O (stereo not given in full) | – | 9 | ID50 [12]: inactive |
| CC(CS)C(=O)N1CC2(C[C@H]1C(=O)O)SCCCS2 (stereo not given in full) | 1.07 | – | ID50 [2]: 0.048 mg/kg |
| O=C(O)[C@@H]1CC2(CN1C(=O)CCS)SCCCS2 | 1 | 19 | ID50 [2]: 0.01 mg/kg |
| COC1=C[C@@H](C(=O)O)N(C(=O)C(C)CS)C1 (stereo not given in full) | – | 52 | ID50 [12]: inactive |
| CC(CS)C(=O)N1C[C@@H](C#N)C[C@H]1C(=O)O (stereo not given in full) | – | 47 | ID50 [12]: inactive |
